Results reported in ChEMBL document CHEMBL4152188, “Design, synthesis and biological evaluation of C(4) substituted monobactams as antibacterial agents against multidrug-resistant Gram-negative bacteria” (Eur J Med Chem, 2018).
In brackets after ≈: the same amount, converted by molar mass. One block for each molecule: values may come before it.

Experiments:
Assay type in all cases: functional
Klebsiella pneumoniae [1] = test: Antibacterial activity against KPC-2 producing Klebsiella pneumoniae isolate 212229 after 18 hrs in presence of BPL by CLSI broth microdilution method; conditions: isolate 212229, 18 h
Summary of the method: (§1)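 CLSI broth microdilution against clinical isolates (ESBL E. coli, KPC-2 MDR K. pneumoniae, IMP-4 MDR P. aeruginosa; five per species). Iron limitation: Mueller-Hinton broth supplemented with 16 mg/liter 2,2'-bipyridyl to complex iron and induce iron uptake systems. Read-out: MIC.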

Escherichia coli [2] = test: Selectivity index, ratio of MIC for against extended-spectrum beta-lactamase producing Escherichia coli isolate 106342 to MIC for extended-spectrum beta-lactamase producing Escherichia coli isolate 106342 in presence of BPL
Pseudomonas aeruginosa [3] = test: Antibacterial activity against IMP-4 producing Pseudomonas aeruginosa isolate 207272 after 18 hrs by CLSI broth microdilution method; conditions: isolate 207272, 18 h
Escherichia coli [4] = test: Antibacterial activity against extended-spectrum beta-lactamase producing Escherichia coli isolate 212648 after 18 hrs in presence of BPL by CLSI broth microdilution method; conditions: isolate 212648, 18 h; summary of the method: as §1
Klebsiella pneumoniae [5] = test: Antibacterial activity against KPC-2 producing Klebsiella pneumoniae isolate 212423 after 18 hrs in presence of BPL by CLSI broth microdilution method; conditions: isolate 212423, 18 h; summary of the method: as §1
Klebsiella pneumoniae [6] = test: Selectivity index, ratio of MIC for against KPC-2 producing Klebsiella pneumoniae isolate 212232 to MIC for against KPC-2 producing Klebsiella pneumoniae isolate 212232 in presence of BPL
Klebsiella pneumoniae [7] = test: Antibacterial activity against KPC-2 producing Klebsiella pneumoniae isolate 212232 after 18 hrs by CLSI broth microdilution method; conditions: isolate 212232, 18 h
Pseudomonas aeruginosa [8] = test: Antibacterial activity against IMP-4 producing Pseudomonas aeruginosa isolate 207272 after 18 hrs in presence of BPL by CLSI broth microdilution method; conditions: isolate 207272, 18 h; summary of the method: as §1
Klebsiella pneumoniae [9] = test: Selectivity index, ratio of MIC for against KPC-2 producing Klebsiella pneumoniae isolate 209735 to MIC for against KPC-2 producing Klebsiella pneumoniae isolate 209735 in presence of BPL
Klebsiella pneumoniae [10] = test: Antibacterial activity against KPC-2 producing Klebsiella pneumoniae isolate 212229 after 18 hrs by CLSI broth microdilution method; conditions: isolate 212229, 18 h
Escherichia coli [11] = test: Antibacterial activity against extended-spectrum beta-lactamase producing Escherichia coli isolate 209285 after 18 hrs by CLSI broth microdilution method; conditions: isolate 209285, 18 h
Escherichia coli [12] = test: Antibacterial activity against extended-spectrum beta-lactamase producing Escherichia coli isolate 106342 after 18 hrs in presence of BPL by CLSI broth microdilution method; conditions: isolate 106342, 18 h; summary of the method: as §1
Escherichia coli [13] = test: Selectivity index, ratio of MIC for against extended-spectrum beta-lactamase producing Escherichia coli isolate 208687 to MIC for extended-spectrum beta-lactamase producing Escherichia coli isolate 208687 in presence of BPL
Pseudomonas aeruginosa [14] = test: Antibacterial activity against IMP-4 producing Pseudomonas aeruginosa isolate 209321 after 18 hrs in presence of BPL by CLSI broth microdilution method; conditions: isolate 209321, 18 h; summary of the method: as §1
Escherichia coli [15] = test: Selectivity index, ratio of MIC for against extended-spectrum beta-lactamase producing Escherichia coli isolate 212648 to MIC for extended-spectrum beta-lactamase producing Escherichia coli isolate 212648 in presence of BPL
Pseudomonas aeruginosa [16] = test: Antibacterial activity against IMP-4 producing Pseudomonas aeruginosa isolate 209471 after 18 hrs in presence of BPL by CLSI broth microdilution method; conditions: isolate 209471, 18 h; summary of the method: as §1
Escherichia coli [17] = test: Selectivity index, ratio of MIC for against Escherichia coli isolate 210737 to MIC for Escherichia coli isolate 210737 in presence of BPL
Escherichia coli [18] = test: Antibacterial activity against Escherichia coli isolate 210737 after 18 hrs by CLSI broth microdilution method; conditions: isolate 210737, 18 h
Pseudomonas aeruginosa [19] = test: Antibacterial activity against IMP-4 producing Pseudomonas aeruginosa isolate 212886 after 18 hrs by CLSI broth microdilution method; conditions: isolate 212886, 18 h
Pseudomonas aeruginosa [20] = test: Selectivity index, ratio of MIC for against IMP-4 producing Pseudomonas aeruginosa isolate 209321 to MIC for against IMP-4 producing Pseudomonas aeruginosa isolate 209321 in presence of BPL
Escherichia coli [21] = test: Antibacterial activity against extended-spectrum beta-lactamase producing Escherichia coli isolate 209285 after 18 hrs in presence of BPL by CLSI broth microdilution method; conditions: isolate 209285, 18 h; summary of the method: as §1
Escherichia coli [22] = test: Antibacterial activity against extended-spectrum beta-lactamase producing Escherichia coli isolate 208687 after 18 hrs by CLSI broth microdilution method; conditions: isolate 208687, 18 h
Pseudomonas aeruginosa [23] = test: Antibacterial activity against IMP-4 producing Pseudomonas aeruginosa isolate 208247 after 18 hrs in presence of BPL by CLSI broth microdilution method; conditions: isolate 208247, 18 h; summary of the method: as §1
Pseudomonas aeruginosa [24] = test: Antibacterial activity against IMP-4 producing Pseudomonas aeruginosa isolate 209321 after 18 hrs by CLSI broth microdilution method; conditions: isolate 209321, 18 h
Klebsiella pneumoniae [25] = test: Antibacterial activity against KPC-2 producing Klebsiella pneumoniae isolate 212232 after 18 hrs in presence of BPL by CLSI broth microdilution method; conditions: isolate 212232, 18 h; summary of the method: as §1
Klebsiella pneumoniae [26] = test: Antibacterial activity against KPC-2 producing Klebsiella pneumoniae isolate 212423 after 18 hrs by CLSI broth microdilution method; conditions: isolate 212423, 18 h
Escherichia coli [27] = test: Selectivity index, ratio of MIC for against extended-spectrum beta-lactamase producing Escherichia coli isolate 209285 to MIC for extended-spectrum beta-lactamase producing Escherichia coli isolate 209285 in presence of BPL
Pseudomonas aeruginosa [28] = test: Antibacterial activity against IMP-4 producing Pseudomonas aeruginosa isolate 212886 after 18 hrs in presence of BPL by CLSI broth microdilution method; conditions: isolate 212886, 18 h; summary of the method: as §1
Escherichia coli [29] = test: Antibacterial activity against extended-spectrum beta-lactamase producing Escherichia coli isolate 208687 after 18 hrs in presence of BPL by CLSI broth microdilution method; conditions: isolate 208687, 18 h; summary of the method: as §1
Klebsiella pneumoniae [30] = test: Antibacterial activity against KPC-2 producing Klebsiella pneumoniae isolate 209632 after 18 hrs in presence of BPL by CLSI broth microdilution method; conditions: isolate 209632, 18 h; summary of the method: as §1
Escherichia coli [31] = test: Antibacterial activity against extended-spectrum beta-lactamase producing Escherichia coli isolate 106342 after 18 hrs by CLSI broth microdilution method; conditions: isolate 106342, 18 h
Klebsiella pneumoniae [32] = test: Selectivity index, ratio of MIC for against KPC-2 producing Klebsiella pneumoniae isolate 209632 to MIC for against KPC-2 producing Klebsiella pneumoniae isolate 209632 in presence of BPL
Klebsiella pneumoniae [33] = test: Antibacterial activity against KPC-2 producing Klebsiella pneumoniae isolate 209735 after 18 hrs in presence of BPL by CLSI broth microdilution method; conditions: isolate 209735, 18 h; summary of the method: as §1
Klebsiella pneumoniae [34] = test: Selectivity index, ratio of MIC for against KPC-2 producing Klebsiella pneumoniae isolate 212423 to MIC for against KPC-2 producing Klebsiella pneumoniae isolate 212423 in presence of BPL
Escherichia coli [35] = test: Antibacterial activity against Escherichia coli isolate 210737 after 18 hrs in presence of BPL by CLSI broth microdilution method; conditions: isolate 210737, 18 h; summary of the method: as §1
Klebsiella pneumoniae [36] = test: Antibacterial activity against KPC-2 producing Klebsiella pneumoniae isolate 209735 after 18 hrs by CLSI broth microdilution method; conditions: isolate 209735, 18 h
Escherichia coli [37] = test: Antibacterial activity against extended-spectrum beta-lactamase producing Escherichia coli isolate 212648 after 18 hrs by CLSI broth microdilution method; conditions: isolate 212648, 18 h
Klebsiella pneumoniae [38] = test: Antibacterial activity against KPC-2 producing Klebsiella pneumoniae isolate 209632 after 18 hrs by CLSI broth microdilution method; conditions: isolate 209632, 18 h
Pseudomonas aeruginosa [39] = test: Antibacterial activity against IMP-4 producing Pseudomonas aeruginosa isolate 208247 after 18 hrs by CLSI broth microdilution method; conditions: isolate 208247, 18 h
Pseudomonas aeruginosa [40] = test: Antibacterial activity against IMP-4 producing Pseudomonas aeruginosa isolate 209471 after 18 hrs by CLSI broth microdilution method; conditions: isolate 209471, 18 h
Klebsiella pneumoniae [41] = test: Selectivity index, ratio of MIC for against KPC-2 producing Klebsiella pneumoniae isolate 212229 to MIC for against KPC-2 producing Klebsiella pneumoniae isolate 212229 in presence of BPL

MIC (Klebsiella pneumoniae [1]): 4 µg/mL
MIC (Pseudomonas aeruginosa [3]): > 64 µg/mL
MIC (Escherichia coli [4]): > 64 µg/mL
MIC (Klebsiella pneumoniae [5]): 4 µg/mL
MIC (Klebsiella pneumoniae [7]): 16 µg/mL (≈ 27.4 µM)
MIC (Pseudomonas aeruginosa [8]): > 64 µg/mL
MIC (Klebsiella pneumoniae [10]): 8 µg/mL (≈ 13.7 µM)
MIC (Escherichia coli [11]): 64 µg/mL (≈ 109 µM)
MIC (Escherichia coli [12]): 16 µg/mL
MIC (Pseudomonas aeruginosa [14]): 64 µg/mL
MIC (Pseudomonas aeruginosa [16]): > 64 µg/mL
MIC (Escherichia coli [18]): 16 µg/mL (≈ 27.4 µM)
MIC (Pseudomonas aeruginosa [19]): > 64 µg/mL
MIC (Escherichia coli [21]): 8 µg/mL
MIC (Escherichia coli [22]): 32 µg/mL (≈ 54.7 µM)
MIC (Pseudomonas aeruginosa [23]): 64 µg/mL
MIC (Pseudomonas aeruginosa [24]): 64 µg/mL (≈ 109 µM)
MIC (Klebsiella pneumoniae [25]): 1 µg/mL
MIC (Klebsiella pneumoniae [26]): 8 µg/mL (≈ 13.7 µM)
MIC (Pseudomonas aeruginosa [28]): > 64 µg/mL
MIC (Escherichia coli [29]): 4 µg/mL
MIC (Klebsiella pneumoniae [30]): 4 µg/mL
MIC (Escherichia coli [31]): 32 µg/mL (≈ 54.7 µM)
MIC (Klebsiella pneumoniae [33]): 4 µg/mL
MIC (Escherichia coli [35]): 8 µg/mL
MIC (Klebsiella pneumoniae [36]): 16 µg/mL (≈ 27.4 µM)
MIC (Escherichia coli [37]): > 64 µg/mL
MIC (Klebsiella pneumoniae [38]): 8 µg/mL (≈ 13.7 µM)
MIC (Pseudomonas aeruginosa [39]): > 64 µg/mL
MIC (Pseudomonas aeruginosa [40]): > 64 µg/mL
SMILES: CC(C)C(O/N=C(\C(=O)NC1C(=O)N(S(=O)(=O)O)C12CCCCC2)c1csc(N)n1)c1cc(=O)c(O)cn1O (configuration not stated)
Selectivity Index (Escherichia coli [2]): 2
Selectivity Index (Klebsiella pneumoniae [6]): 16
Selectivity Index (Klebsiella pneumoniae [9]): 4
Selectivity Index (Escherichia coli [13]): 8
Selectivity Index (Escherichia coli [15]): 2 - 8
Selectivity Index (Escherichia coli [17]): 2
Selectivity Index (Pseudomonas aeruginosa [20]): 1
Selectivity Index (Escherichia coli [27]): 8
Selectivity Index (Klebsiella pneumoniae [32]): 2
Selectivity Index (Klebsiella pneumoniae [34]): 2
Selectivity Index (Klebsiella pneumoniae [41]): 2

MIC (Klebsiella pneumoniae [1]): > 64 µg/mL
MIC (Pseudomonas aeruginosa [3]): > 64 µg/mL
MIC (Escherichia coli [4]): > 64 µg/mL
MIC (Klebsiella pneumoniae [5]): > 64 µg/mL
MIC (Klebsiella pneumoniae [7]): > 64 µg/mL
MIC (Pseudomonas aeruginosa [8]): > 64 µg/mL
MIC (Klebsiella pneumoniae [10]): > 64 µg/mL
MIC (Escherichia coli [11]): > 64 µg/mL
MIC (Escherichia coli [12]): 64 µg/mL
MIC (Pseudomonas aeruginosa [14]): 64 µg/mL
MIC (Pseudomonas aeruginosa [16]): > 64 µg/mL
MIC (Escherichia coli [18]): > 64 µg/mL
MIC (Pseudomonas aeruginosa [19]): > 64 µg/mL
MIC (Escherichia coli [21]): > 64 µg/mL
MIC (Escherichia coli [22]): 64 µg/mL (≈ 118 µM)
MIC (Pseudomonas aeruginosa [23]): > 64 µg/mL
MIC (Pseudomonas aeruginosa [24]): 64 µg/mL (≈ 118 µM)
MIC (Klebsiella pneumoniae [25]): > 64 µg/mL
MIC (Klebsiella pneumoniae [26]): > 64 µg/mL
MIC (Pseudomonas aeruginosa [28]): > 64 µg/mL
MIC (Escherichia coli [29]): 2 µg/mL
MIC (Klebsiella pneumoniae [30]): > 64 µg/mL
MIC (Escherichia coli [31]): 64 µg/mL (≈ 118 µM)
MIC (Klebsiella pneumoniae [33]): > 64 µg/mL
MIC (Escherichia coli [35]): > 64 µg/mL
MIC (Klebsiella pneumoniae [36]): > 64 µg/mL
MIC (Escherichia coli [37]): > 64 µg/mL
MIC (Klebsiella pneumoniae [38]): > 64 µg/mL
MIC (Pseudomonas aeruginosa [39]): > 64 µg/mL
MIC (Pseudomonas aeruginosa [40]): > 64 µg/mL
SMILES: C=CC1[C@H](NC(=O)/C(=N\OC(c2cc(=O)c(O)cn2O)C(C)C)c2csc(N)n2)C(=O)N1S(=O)(=O)O (some centres not stated)
Selectivity Index (Escherichia coli [2]): 1
Selectivity Index (Escherichia coli [13]): 32
Selectivity Index (Escherichia coli [15]): 1 - 32
Selectivity Index (Escherichia coli [17]): 1 - 32
Selectivity Index (Pseudomonas aeruginosa [20]): 1
Selectivity Index (Escherichia coli [27]): 1 - 32
